According to ChEMBL document CHEMBL1159338, “New dimeric naphthopyrones from Aspergillus niger” (J Nat Prod, 2003):
Activity calls are given as the source filed them. The rule behind the calls is not given here.

Legend:
[1] = target: Telomerase reverse transcriptase (Homo sapiens) (UniProt O14746); assay: Inhibition of human telomerase activity at 100 ug/mL by TRAP assay
Procedure, shortened: (§1)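 TRAP format: DMSO-dissolved samples in a 50 µL mix with HT1080 cell extract, pH 8.3 Tris-HCl/KCl/MgCl2/EGTA/Tween 20 buffer, TS primer, 50 µM each dNTP, 2 U Taq and [32P]dCTP; CX primer held under wax. Extension ran 30 min at 23 °C, then 90 °C for 90 s and 31 PCR cycles. Products were bound to DE-51 paper and scintillation-counted. Inhibition was taken relative to DMSO, minus RNase-treated extract background.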

[2] = target: DNA polymerase I, thermostable (Thermus aquaticus) (UniProt P19821); assay: Inhibition of Taq polymerase in RNase treated human HT1080 cells at 100 ug/mL by PCR; format: cell-based; conditions: HT-1080
Chain of DNA polymerase I, thermostable (Thermus aquaticus) (P19821 whole entry): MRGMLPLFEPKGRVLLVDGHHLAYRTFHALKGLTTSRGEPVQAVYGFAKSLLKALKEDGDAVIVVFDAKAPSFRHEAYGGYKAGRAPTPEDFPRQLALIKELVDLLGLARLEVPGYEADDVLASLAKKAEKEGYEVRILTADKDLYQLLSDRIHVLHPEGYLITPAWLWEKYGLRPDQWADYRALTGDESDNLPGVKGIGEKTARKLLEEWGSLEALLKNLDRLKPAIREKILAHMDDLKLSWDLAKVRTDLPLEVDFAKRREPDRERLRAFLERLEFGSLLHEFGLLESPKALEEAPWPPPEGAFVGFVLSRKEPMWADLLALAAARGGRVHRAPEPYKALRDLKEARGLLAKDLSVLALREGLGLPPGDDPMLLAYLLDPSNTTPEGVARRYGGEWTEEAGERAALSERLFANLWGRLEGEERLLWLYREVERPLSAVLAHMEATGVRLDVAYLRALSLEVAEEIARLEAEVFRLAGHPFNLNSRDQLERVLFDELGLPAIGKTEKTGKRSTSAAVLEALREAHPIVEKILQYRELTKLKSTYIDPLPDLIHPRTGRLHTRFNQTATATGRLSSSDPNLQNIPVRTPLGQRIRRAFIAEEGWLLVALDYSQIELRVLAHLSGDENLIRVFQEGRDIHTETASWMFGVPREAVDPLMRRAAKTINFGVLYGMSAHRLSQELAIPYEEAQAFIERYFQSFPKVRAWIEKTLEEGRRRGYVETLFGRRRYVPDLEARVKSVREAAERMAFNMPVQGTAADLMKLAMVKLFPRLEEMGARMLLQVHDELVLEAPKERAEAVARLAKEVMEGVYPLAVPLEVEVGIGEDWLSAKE

[3] = target: Telomerase reverse transcriptase (Homo sapiens) (UniProt O14746); assay: Inhibition of human telomerase activity by TRAP assay; conditions: concentration not given here; procedure, shortened: as §1

Chain of Telomerase reverse transcriptase (Homo sapiens) (O14746 whole entry): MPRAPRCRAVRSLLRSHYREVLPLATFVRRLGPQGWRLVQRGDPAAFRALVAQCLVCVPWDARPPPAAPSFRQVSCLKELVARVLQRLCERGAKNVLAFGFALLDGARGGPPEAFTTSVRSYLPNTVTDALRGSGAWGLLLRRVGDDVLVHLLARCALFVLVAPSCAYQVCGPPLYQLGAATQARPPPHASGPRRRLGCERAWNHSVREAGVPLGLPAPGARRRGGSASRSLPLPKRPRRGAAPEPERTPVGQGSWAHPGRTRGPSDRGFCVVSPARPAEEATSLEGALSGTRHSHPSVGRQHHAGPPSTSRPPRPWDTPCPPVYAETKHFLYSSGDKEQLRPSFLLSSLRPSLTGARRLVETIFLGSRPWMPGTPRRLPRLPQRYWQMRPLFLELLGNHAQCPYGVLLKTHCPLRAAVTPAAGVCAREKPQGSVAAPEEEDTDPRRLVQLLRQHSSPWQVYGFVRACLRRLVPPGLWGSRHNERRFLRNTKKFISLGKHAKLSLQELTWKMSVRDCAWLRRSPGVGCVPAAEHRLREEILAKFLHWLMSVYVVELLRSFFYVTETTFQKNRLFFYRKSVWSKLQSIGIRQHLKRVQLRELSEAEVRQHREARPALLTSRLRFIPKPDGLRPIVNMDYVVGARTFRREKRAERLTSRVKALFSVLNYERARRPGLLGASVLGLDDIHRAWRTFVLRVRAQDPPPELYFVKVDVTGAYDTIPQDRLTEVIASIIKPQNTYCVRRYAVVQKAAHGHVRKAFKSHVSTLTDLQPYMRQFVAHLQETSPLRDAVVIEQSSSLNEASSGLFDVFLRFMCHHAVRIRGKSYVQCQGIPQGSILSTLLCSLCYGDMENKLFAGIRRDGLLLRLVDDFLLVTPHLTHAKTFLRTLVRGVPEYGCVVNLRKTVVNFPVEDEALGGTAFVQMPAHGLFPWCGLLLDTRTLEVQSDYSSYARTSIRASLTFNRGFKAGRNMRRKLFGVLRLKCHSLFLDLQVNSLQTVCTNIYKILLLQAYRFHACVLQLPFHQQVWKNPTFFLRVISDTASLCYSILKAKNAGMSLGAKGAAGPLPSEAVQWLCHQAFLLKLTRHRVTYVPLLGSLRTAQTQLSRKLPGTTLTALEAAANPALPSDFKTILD

Structure (SMILES) | Activity [1] | inhibition [2] [%] | inhibition [3] [%]
COc1cc(OC)c2c(O)c3c(=O)cc(C)oc3c(-c3c(OC)cc4cc5oc(C)cc(=O)c5c(O)c4c3OC)c2c1 | inactive | 49 | 52
COc1cc(OC)c2c(O)c3c(=O)cc(C)oc3c(-c3c(O)cc4cc(O)c5c(=O)cc(C)oc5c4c3OC)c2c1 | inactive | 40 | 41
COc1cc(OC)c2c(O)c3c(=O)cc(C)oc3c(-c3c(OC)cc4cc(O)c5c(=O)cc(C)oc5c4c3OC)c2c1 | inactive | 40 | 40
COc1cc(OC)c2c(c1)c(-c1c(OC)cc3cc(O)c4c(=O)cc(C)oc4c3c1OC)c(O)c1c(=O)cc(C)oc12 | inactive |  | 
COc1cc(OC)c2c(c1)c(-c1c(OC)cc3cc4oc(C)cc(=O)c4c(O)c3c1OC)c(O)c1c(=O)cc(C)oc12 | inactive |  | 
